From PMC11452527 (Nature Communications, 2024)
Read-outs that look alike come from different tables or passages of the source.

How the values were obtained:
[1] = target: αIIbβ3; settings: cited from earlier work
[2] = system: C57BL/6J mice; assay: Tail vein bleeding model; assay type: in vivo, mouse; settings: at the dose that suppressed femoral VT
[3] = target: T1, αIIbβ3 (Homo sapiens, UniProt P05106+P08514); assay: ODE model of inhibitor occupancy of αIIbβ3; settings: ODEs Eq 16-22
[4] = system: human PRP; assay: Thrombin-induced clot retraction in platelet-rich plasma; assay type: cell-based; settings: read-out: IC50clot
[5] = Plasma protein binding by rapid equilibrium dialysis; assay type: in vitro ADME; settings: human, platelet-free human plasma
[6] = system: platelets in whole blood; assay: ADP-induced platelet aggregation in 1:1 diluted whole blood; assay type: cell-based; settings: Homo sapiens, read-out: IC50agg
[7] = target: T1, αIIbβ3; assay: LIBS AP5 epitope exposure on platelet αIIbβ3; assay type: cell-based; settings: washed human platelets; tirofiban 0.17 μM, m-tirofiban 16 μM, Hr10 7.6 μM
How it was run: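 Washed platelets came from citrated blood of drug-free donors: PRP was spun with PGE1 (20 ng/ml final), washed in Ringer's citrate-dextrose, and resuspended in Tyrode's buffer (pH 7.4, 0.02% BSA, 1 mM Ca²⁺/Mg²⁺). Buffer or test compound was preincubated 20 min at RT without stirring, then ADP (20 µM) plus Alexa647-AP5 (10 µg/mL) was added for 30 min at RT. Samples were diluted, fixed in 2% paraformaldehyde, and read by flow-cytometric MFI. Mean + s.e., n = 4 donors.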

[8] = system: C57BL/6J mice; assay: Thrombin-induced femoral vein thrombosis model; assay type: in vivo, mouse; settings: bolus tirofiban 0.025 μg/g, m-tirofiban 0.3 μg/g
[9] = system: platelets; settings: cited from earlier work

T1 sequence (P08514 32-887 limits assumed): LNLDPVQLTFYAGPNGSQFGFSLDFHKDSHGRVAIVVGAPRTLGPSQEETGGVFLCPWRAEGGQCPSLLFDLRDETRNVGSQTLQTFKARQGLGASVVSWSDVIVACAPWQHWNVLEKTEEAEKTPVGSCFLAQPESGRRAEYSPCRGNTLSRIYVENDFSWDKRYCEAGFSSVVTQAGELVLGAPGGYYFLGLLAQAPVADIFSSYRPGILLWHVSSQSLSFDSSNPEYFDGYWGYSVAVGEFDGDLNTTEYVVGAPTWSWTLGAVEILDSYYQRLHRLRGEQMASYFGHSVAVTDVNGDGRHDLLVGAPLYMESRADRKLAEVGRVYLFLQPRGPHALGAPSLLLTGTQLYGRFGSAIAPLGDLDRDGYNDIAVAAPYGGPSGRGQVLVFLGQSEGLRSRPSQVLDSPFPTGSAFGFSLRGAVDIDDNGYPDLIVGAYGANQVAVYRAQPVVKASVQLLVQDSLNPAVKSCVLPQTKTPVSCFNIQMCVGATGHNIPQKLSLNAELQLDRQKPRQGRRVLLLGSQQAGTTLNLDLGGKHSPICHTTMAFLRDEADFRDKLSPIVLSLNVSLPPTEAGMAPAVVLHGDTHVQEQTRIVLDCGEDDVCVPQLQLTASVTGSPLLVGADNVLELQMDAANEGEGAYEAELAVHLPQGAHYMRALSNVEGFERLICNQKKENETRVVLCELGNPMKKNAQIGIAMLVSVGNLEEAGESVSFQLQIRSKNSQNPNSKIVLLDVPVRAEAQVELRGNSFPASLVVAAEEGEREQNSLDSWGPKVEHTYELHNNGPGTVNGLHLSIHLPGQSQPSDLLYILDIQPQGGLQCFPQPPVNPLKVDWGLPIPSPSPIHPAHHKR
T1 sequence (P08514 891-1039 partner limits assumed): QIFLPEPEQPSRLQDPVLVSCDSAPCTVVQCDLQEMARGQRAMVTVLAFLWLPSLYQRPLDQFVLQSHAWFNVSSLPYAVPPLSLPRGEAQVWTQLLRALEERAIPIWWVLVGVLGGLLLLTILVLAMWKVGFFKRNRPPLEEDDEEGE
T1 sequence (P05106 27-788): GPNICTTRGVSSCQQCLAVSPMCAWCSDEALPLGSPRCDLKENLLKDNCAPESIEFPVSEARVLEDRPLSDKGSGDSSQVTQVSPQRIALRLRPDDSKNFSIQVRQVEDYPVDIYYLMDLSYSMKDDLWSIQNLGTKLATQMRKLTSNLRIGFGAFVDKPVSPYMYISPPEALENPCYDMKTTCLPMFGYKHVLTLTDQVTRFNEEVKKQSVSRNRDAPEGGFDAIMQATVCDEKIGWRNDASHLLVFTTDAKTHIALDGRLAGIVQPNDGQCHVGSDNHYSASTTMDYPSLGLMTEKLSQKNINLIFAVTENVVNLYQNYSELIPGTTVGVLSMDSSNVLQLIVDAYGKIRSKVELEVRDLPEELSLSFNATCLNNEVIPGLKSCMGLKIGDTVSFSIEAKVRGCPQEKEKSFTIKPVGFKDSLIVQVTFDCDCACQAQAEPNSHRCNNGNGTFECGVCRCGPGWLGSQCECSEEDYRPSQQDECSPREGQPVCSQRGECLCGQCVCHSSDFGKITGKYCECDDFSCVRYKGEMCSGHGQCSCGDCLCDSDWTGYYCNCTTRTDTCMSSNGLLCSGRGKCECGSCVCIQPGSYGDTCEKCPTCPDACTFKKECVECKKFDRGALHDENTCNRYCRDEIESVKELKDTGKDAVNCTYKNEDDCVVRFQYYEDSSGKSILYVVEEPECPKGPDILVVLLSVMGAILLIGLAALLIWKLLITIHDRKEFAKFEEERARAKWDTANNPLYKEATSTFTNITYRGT

## fibrinogen
[1]; read-out: Kd,F of fibrinogen to αIIbβ3, assumed in ODE model ref 58
  Kd: 143 nM

## CCCCS(=O)(=O)N[C@@H](Cc1ccc(OCCCCC2CCNCC2)cc1)C(=O)O [tirofiban]
[2]
  bleeding time vs PBS: prolonged bleeding time
  bleeding vs PBS: significant bleeding
[3]; 1:1 diluted whole blood
  concentration for 50% occupancy of αIIbβ3 (50% OCCL:T): 26.5 nM
[3]; undiluted whole blood
  concentration for 50% occupancy of αIIbβ3 (50% OCCL:T): 38.0 nM
[1]; read-out: Kd for pretreated (inactive) αIIbβ3
  Kd: 15 nM
[4]
  IC50: 162 ± 61 nM
[5]
  fraction unbound at 24 h, 2 µM: 0.413 ± 0.0303
[6]
  IC50: 6 ± 0.58 nM
[7]
  AP5 epitope expression above that seen with ADP (or thrombin) alone: large increase
[8]
  total accumulation of fibrin vs untreated: significant only at a p-value of 0.0606

## N=C(N)c1ccc(C(=O)N[C@@H](Cc2ccc([N+](=O)[O-])cc2)C(=O)N2CCc3nn(CC(=O)O)cc3C2)cc1 [UR-2922]
[1]; read-out: mean Kd to αIIbβ3
  Kd: 0.3 nM
[9]
  IC50clot/IC50agg ratio: 20.63
